“And” between values parts separate entries of the source, which are not always exact repeats. Identical values can stand only once.
System: U2OS
Test: Multiplex assay against U2OS
Format: toxicity, cell-based
Details: human
Summary of the method: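 At seeding, live cells were stained with Hoechst33342, BioTracker Green Microtubule Cytoskeleton Dye, MitoTracker Red and Annexin V Alexa Fluor 680. After compound addition they were imaged on a CQ1 microscope at 37°C and 5% CO2, and CellPathfinder machine-learning gating sorted them into Hoechst high-intensity objects or normal cells, with normal cells further split into healthy, pyknosed or fragmented nuclei and pyknosed cells into mitotic or apoptotic. Tubulin, mitochondrial-mass and membrane-permeability phenotypes are given as per cents of cells with healthy nuclei.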

[1] = 12 h, 1 µM, compound concentration 1 uM, replicate 1
[2] = 12 h, 1 µM, compound concentration 1 uM, replicate 2
[3] = 12 h, 10 µM, compound concentration 10 uM, replicate 1
[4] = 12 h, 10 µM, compound concentration 10 uM, replicate 2
[5] = 24 h, 1 µM, compound concentration 1 uM, replicate 1
[6] = 24 h, 1 µM, compound concentration 1 uM, replicate 2
[7] = 24 h, 10 µM, compound concentration 10 uM, replicate 1
[8] = 24 h, 10 µM, compound concentration 10 uM, replicate 2
[9] = 48 h, 1 µM, compound concentration 1 uM, replicate 1
[10] = 48 h, 1 µM, compound concentration 1 uM, replicate 2
[11] = 48 h, 10 µM, compound concentration 10 uM, replicate 1
[12] = 48 h, 10 µM, compound concentration 10 uM, replicate 2

Cc1[nH]c(/C=C2\C(=O)Nc3ccc(S(=O)(=O)N(C)c4cccc(Cl)c4)cc32)c(C)c1C(=O)N1CCN(C)CC1
Population Apoptotic (%) [1]: 66% | Population Fragmented Nuclei (%) [1]: 13% | Population Mitochondria Different-Phenotype (%) [1]: 58% | Population Mitotic Cells (%) [1]: 33% | Population Pyknosed Nuclei (%) [1]: 9% | Population Tubulin-Different-Phenotype (%) [1]: 80% | Total Cell Count [1]: 305 | Population Apoptotic (%) [2]: 100% | Population Fragmented Nuclei (%) [2]: 16% | Population Healthy Nuclei (%) [2]: 77% | Population Hoechst High Intensity Objects (%) [2]: 12% | Population Membrane Permeable-Phenotype (%) [2]: 12% | Population Mitochondria Different-Phenotype (%) [2]: 42% | Population Mitotic Cells (%) [2]: 0% | Population Normal (%) [2]: 87% | Population Pyknosed Nuclei (%) [2]: 6% | Population Tubulin-Different-Phenotype (%) [2]: 68% | Total Cell Count [2]: 90 | Population Apoptotic (%) [3]: 60% | Population Fragmented Nuclei (%) [3]: 12% | Population Healthy Nuclei (%) [3]: 76% | Population Hoechst High Intensity Objects (%) [3]: 8% | Population Membrane Permeable-Phenotype (%) [3]: 24% | Population Mitochondria Different-Phenotype (%) [3]: 68% | Population Mitotic Cells (%) [3]: 40% | Population Normal (%) [3]: 91% | Population Pyknosed Nuclei (%) [3]: 11% | Total Cell Count [3]: 147 | Population Apoptotic (%) [4]: 25% | Population Fragmented Nuclei (%) [4]: 10% | Population Healthy Nuclei (%) [4]: 74% | Population Hoechst High Intensity Objects (%) [4]: 12% | Population Membrane Permeable-Phenotype (%) [4]: 40% | Population Mitochondria Different-Phenotype (%) [4]: 97% | Population Mitotic Cells (%) [4]: 75% | Population Normal (%) [4]: 87% | Population Pyknosed Nuclei (%) [4]: 16% | Population Tubulin-Different-Phenotype (%) [4]: 100% | Total Cell Count [4]: 70 | Population Apoptotic (%) [5]: 73% | Population Fragmented Nuclei (%) [5]: 11% | Population Healthy Nuclei (%) [5]: 77% | Population Hoechst High Intensity Objects (%) [5]: 9% | Population Membrane Permeable-Phenotype (%) [5]: 7% | Population Mitochondria Different-Phenotype (%) [5]: 51% | Population Mitotic Cells (%) [5]: 26% | Population Normal (%) [5]: 90% | Population Pyknosed Nuclei (%) [5]: 11% | Population Tubulin-Different-Phenotype (%) [5]: 61% | Total Cell Count [5]: 272 | Population Apoptotic (%) [6]: 100% | Population Fragmented Nuclei (%) [6]: 18% | Population Healthy Nuclei (%) [6]: 72% | Population Hoechst High Intensity Objects (%) [6]: 8% | Population Membrane Permeable-Phenotype (%) [6]: 10% | Population Mitochondria Different-Phenotype (%) [6]: 40% | Population Mitotic Cells (%) [6]: 0% | Population Normal (%) [6]: 91% | Population Pyknosed Nuclei (%) [6]: 9% | Population Tubulin-Different-Phenotype (%) [6]: 55% | Total Cell Count [6]: 65 | Population Apoptotic (%) [7]: 82% | Population Fragmented Nuclei (%) [7]: 13% | Population Healthy Nuclei (%) [7]: 68% | Population Hoechst High Intensity Objects (%) [7]: 8% | Population Membrane Permeable-Phenotype (%) [7]: 46% | Population Mitochondria Different-Phenotype (%) [7]: 88% | Population Mitotic Cells (%) [7]: 17% | Population Normal (%) [7]: 91% | Population Pyknosed Nuclei (%) [7]: 17% | Population Tubulin-Different-Phenotype (%) [7]: 100% | Total Cell Count [7]: 140 | Population Apoptotic (%) [8]: 100% | Population Fragmented Nuclei (%) [8]: 17% | Population Healthy Nuclei (%) [8]: 73% | Population Membrane Permeable-Phenotype (%) [8]: 84% | Population Mitochondria Different-Phenotype (%) [8]: 100% | Population Mitotic Cells (%) [8]: 0% | Population Pyknosed Nuclei (%) [8]: 9% | Total Cell Count [8]: 71 | Population Apoptotic (%) [9]: 80% | Population Fragmented Nuclei (%) [9]: 18% | Population Healthy Nuclei (%) [9]: 70% | Population Hoechst High Intensity Objects (%) [9]: 4% | Population Membrane Permeable-Phenotype (%) [9]: 10% | Population Mitochondria Different-Phenotype (%) [9]: 32% | Population Mitotic Cells (%) [9]: 19% | Population Normal (%) [9]: 95% | Population Pyknosed Nuclei (%) [9]: 11% | Population Tubulin-Different-Phenotype (%) [9]: 30% | Total Cell Count [9]: 261 | Population Apoptotic (%) [10]: 25% | Population Fragmented Nuclei (%) [10]: 16% | Population Healthy Nuclei (%) [10]: 77% | Population Hoechst High Intensity Objects (%) [10]: 14% | Population Membrane Permeable-Phenotype (%) [10]: 21% | Population Mitochondria Different-Phenotype (%) [10]: 30% | Population Mitotic Cells (%) [10]: 75% | Population Normal (%) [10]: 85% | Population Pyknosed Nuclei (%) [10]: 5% | Population Tubulin-Different-Phenotype (%) [10]: 37% | Total Cell Count [10]: 62 | Population Fragmented Nuclei (%) [11]: 24% | Population Healthy Nuclei (%) [11]: 50% | Population Hoechst High Intensity Objects (%) [11]: 7% | Population Membrane Permeable-Phenotype (%) [11]: 76% | Population Mitochondria Different-Phenotype (%) [11]: 91% | Population Normal (%) [11]: 92% | Population Pyknosed Nuclei (%) [11]: 24% | Total Cell Count [11]: 186 | Population Apoptotic (%) [12]: 100% | Population Fragmented Nuclei (%) [12]: 14% | Population Healthy Nuclei (%) [12]: 72% | Population Hoechst High Intensity Objects (%) [12]: 15% | Population Membrane Permeable-Phenotype (%) [12]: 88% | Population Mitochondria Different-Phenotype (%) [12]: 100% | Population Mitotic Cells (%) [12]: 0% | Population Normal (%) [12]: 84% | Population Pyknosed Nuclei (%) [12]: 12% | Population Tubulin-Different-Phenotype (%) [12]: 100% | Total Cell Count [12]: 84

Cn1c(-c2csc(C3CCN(CC4=NC5N=CC=CC5N4)CC3)n2)nc2ccccc21 (configuration not stated) [BAY-070]
Population Fragmented Nuclei (%) [3]: 2% and 3% | Population Healthy Nuclei (%) [3]: 90% | Population Hoechst High Intensity Objects (%) [3]: 5% and 3% | Population Membrane Permeable-Phenotype (%) [3]: 6% | Population Mitochondria Different-Phenotype (%) [3]: 10% | Population Mitotic Cells (%) [3]: 91% and 70% | Population Normal (%) [3]: 94% and 96% | Population Pyknosed Nuclei (%) [3]: 6% and 11% | Population Tubulin-Different-Phenotype (%) [3]: 22% and 8% | Total Cell Count [3]: 183 and 214 | Population Fragmented Nuclei (%) [4]: 13% and 7% | Population Healthy Nuclei (%) [4]: 84% and 89% | Population Hoechst High Intensity Objects (%) [4]: 12% and 13% | Population Membrane Permeable-Phenotype (%) [4]: 19% and 8% | Population Mitochondria Different-Phenotype (%) [4]: 21% and 25% | Population Mitotic Cells (%) [4]: 100% and 66% | Population Normal (%) [4]: 87% and 86% | Population Pyknosed Nuclei (%) [4]: 2% | Population Tubulin-Different-Phenotype (%) [4]: 19% and 34% | Total Cell Count [4]: 96 and 145 | Population Apoptotic (%) [7]: 50% and 40% | Population Fragmented Nuclei (%) [7]: 5% and 3% | Population Healthy Nuclei (%) [7]: 88% and 92% | Population Hoechst High Intensity Objects (%) [7]: 3% and 2% | Population Membrane Permeable-Phenotype (%) [7]: 10% | Population Mitochondria Different-Phenotype (%) [7]: 17% and 14% | Population Mitotic Cells (%) [7]: 50% and 60% | Population Normal (%) [7]: 96% and 97% | Population Pyknosed Nuclei (%) [7]: 6% and 3% | Population Tubulin-Different-Phenotype (%) [7]: 15% and 30% | Total Cell Count [7]: 265 and 259 | Population Apoptotic (%) [8]: 20% and 33% | Population Fragmented Nuclei (%) [8]: 7% and 6% | Population Healthy Nuclei (%) [8]: 87% and 84% | Population Hoechst High Intensity Objects (%) [8]: 12% | Population Mitochondria Different-Phenotype (%) [8]: 25% and 27% | Population Mitotic Cells (%) [8]: 80% and 66% | Population Normal (%) [8]: 87% | Population Pyknosed Nuclei (%) [8]: 5% and 8% | Population Tubulin-Different-Phenotype (%) [8]: 19% and 39% | Total Cell Count [8]: 108 and 180

From ChEMBL document CHEMBL4689842, “EUbOPEN Chemogenomics Library wave 1” (2021)
